Experimental data taken from ChEMBL document CHEMBL1131103, “Synthesis and biological evaluation of 2-acyl analogues of paclitaxel (Taxol)” (J Med Chem, 1998).

What was measured:
[1] = system: ptx-10/22; test: Relative resistance was measured against human paclitaxel-resistant cell lines; assay type: functional, cell-based; details: 1A9(PTX22)
[2] = system: Panel ovarian (Carcinoma cell lines); test: Cytotoxic activity was measured against human Ovarian carcinoma cell lines; assay type: functional, cell-based
How it was run: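 Ovarian carcinoma line 1A9, a subclone of A2780, grown as monolayers in 96-well plates for 96 h at 37 °C, 5% CO₂. Cell protein quantitated (Skehan method). IC₅₀ = concentration inhibiting the increase in cell protein by 50%.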

[3] = species on record: Bos taurus; test: Polymerizing activity of tubulin in glutamate against bovine brain tubulin homogenate was measured at 0.4 M concentrations; assay type: functional
How it was run: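 Purified, electrophoretically homogeneous bovine brain tubulin assembled at room temperature without GTP or Mg²⁺ in 0.4 M monosodium glutamate (from 2 M stock, pH 6.6). Polymer pelleted by centrifugation. IC₅₀ = drug concentration lowering supernatant protein by 50% versus no-drug control. Up to 40 µM. At least three independent experiments, or at least two where IC₅₀ exceeded 40 µM.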

[4] = system: Burkitts lymphoma cell; test: Cytotoxic activity against was measured human Burkitt lymphoma cell lines.; assay type: functional, cell-based
How it was run: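 CA46 Burkitt lymphoma cells in 5.0-mL suspension culture, counted after 24 h at 37 °C under 5% CO₂. IC₅₀ = drug concentration halving the increase in cell number. Highest concentration 100 nM. At least two independent experiments.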

[5] = system: Panel colon (Carcinoma cell lines); test: Cytotoxic activity was measured against human colon carcinoma cell lines; assay type: functional, cell-based
How it was run: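 HCT116 colon carcinoma monolayers in 96-well plates, 48 h at 37 °C under 5% CO₂. Cell protein measured. IC₅₀ = concentration giving 50% inhibition of the increase in cell protein.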

[6] = species on record: Bos taurus; test: Polymerizing activity of tubulin in glutamate against bovine brain tubulin homogenate was measured at 0.8M concentrations; assay type: functional
How it was run: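 Bovine brain tubulin, purified to electrophoretic homogeneity, in 0.8 M monosodium glutamate (from 2 M stock, pH 6.6), room temperature, no GTP. Polymer removed by centrifugation. IC₅₀ = concentration reducing supernatant protein by 50% relative to drug-free control. Maximum 40 µM. At least three independent experiments, or at least two for IC₅₀ over 40 µM.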

[7] = species on record: Bos taurus; test: Polymerizing activity of microtubule protein against the twice cycled microtubule protein; assay type: functional
How it was run: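 Twice-cycled microtubule protein, stored in liquid nitrogen, at 1.0 mg/mL final in 0.1 M MES, 1 mM EGTA, 0.5 mM MgCl₂, pH 6.6, 37 °C, no GTP. Compound at 2.5, 5.0 and 10 µM. Absorbance read every 10 s and initial linear slopes taken. EC0.01 = interpolated concentration giving an initial slope of 0.01 A unit/min.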

| SMILES | IC50 [3] | IC50 [6] | relative resistance [1] | IC50 [2] | IC50 [4] | IC50 [5] | EC0.01 (relative to paclitaxel) [7] |
| --- | --- | --- | --- | --- | --- | --- | --- |
| CC(=O)O[C@H]1C(=O)[C@@]2(C)[C@H]([C@H](OC(=O)c3ccccc3N=[N+]=[N-])[C@]3(O)C[C@H](OC(=O)[C@H](O)[C@@H](NC(=O)c4ccccc4)c4ccccc4)C(C)=C1C3(C)C)[C@]1(OC(C)=O)CO[C@@H]1C[C@@H]2O | 0.38 relative to paclitaxel | – | 0.67 | 0.77 relative to paclitaxel | – | 0.36 relative to paclitaxel | 0.7 |
| CSc1cccc(C(=O)O[C@H]2[C@@H]3[C@]4(OC(C)=O)CO[C@@H]4C[C@H](O)[C@@]3(C)C(=O)[C@H](OC(C)=O)C3=C(C)[C@@H](OC(=O)[C@H](O)[C@@H](NC(=O)c4ccccc4)c4ccccc4)C[C@]2(O)C3(C)C)c1 | > 1.7 relative to paclitaxel | 2.7 relative to paclitaxel | 0.52 | 3.3 relative to paclitaxel | 1 relative to paclitaxel | – | – |
| CC(=O)O[C@H]1C(=O)[C@@]2(C)[C@H]([C@H](OC(=O)c3ccc(Cl)c(Cl)c3)[C@]3(O)C[C@H](OC(=O)[C@H](O)[C@@H](NC(=O)c4ccccc4)c4ccccc4)C(C)=C1C3(C)C)[C@]1(OC(C)=O)CO[C@@H]1C[C@@H]2O | 0.41 relative to paclitaxel | – | 0.27 | 1 relative to paclitaxel | – | 0.77 relative to paclitaxel | 0.76 |
| COc1cccc(C(=O)O[C@H]2[C@@H]3[C@]4(OC(C)=O)CO[C@@H]4C[C@H](O)[C@@]3(C)C(=O)[C@H](OC(C)=O)C3=C(C)[C@@H](OC(=O)[C@H](O)[C@@H](NC(=O)c4ccccc4)c4ccccc4)C[C@]2(O)C3(C)C)c1 | 0.22 relative to paclitaxel | – | 0.71 | 0.095 relative to paclitaxel | 0.27 relative to paclitaxel | 0.35 relative to paclitaxel | 0.5 |
| CC(=O)O[C@H]1C(=O)[C@@]2(C)[C@H]([C@H](OC(=O)c3ccc(Cl)cc3)[C@]3(O)C[C@H](OC(=O)[C@H](O)[C@@H](NC(=O)c4ccccc4)c4ccccc4)C(C)=C1C3(C)C)[C@]1(OC(C)=O)CO[C@@H]1C[C@@H]2O | > 1.7 relative to paclitaxel | > 8.9 relative to paclitaxel | – | 7.6 relative to paclitaxel | 1.3 relative to paclitaxel | – | – |
| COc1cccc(C(=O)O[C@H]2[C@@H]3[C@]4(OC(C)=O)CO[C@@H]4C[C@H](O)[C@@]3(C)C(=O)[C@H](OC(C)=O)C3=C(C)[C@@H](OC(=O)[C@H](O)[C@@H](NC(=O)c4ccccc4)c4ccccc4)C[C@]2(O)C3(C)C)c1OC | > 1.7 relative to paclitaxel | > 8.9 relative to paclitaxel | – | > 48 relative to paclitaxel | > 3.3 relative to paclitaxel | 59 relative to paclitaxel | > 270 |
| CC(=O)O[C@H]1C(=O)[C@@]2(C)[C@H]([C@H](OC(=O)c3cc(F)cc(F)c3)[C@]3(O)C[C@H](OC(=O)[C@H](O)[C@@H](NC(=O)c4ccccc4)c4ccccc4)C(C)=C1C3(C)C)[C@]1(OC(C)=O)CO[C@@H]1C[C@@H]2O | 0.29 relative to paclitaxel | – | 1.1 | 0.12 relative to paclitaxel | – | 0.36 relative to paclitaxel | 0.6 |
| CC(=O)O[C@H]1C(=O)[C@@]2(C)[C@H]([C@H](OC(=O)c3cccc(Br)c3)[C@]3(O)C[C@H](OC(=O)[C@H](O)[C@@H](NC(=O)c4ccccc4)c4ccccc4)C(C)=C1C3(C)C)[C@]1(OC(C)=O)CO[C@@H]1C[C@@H]2O | 0.24 relative to paclitaxel | – | 0.42 | 0.32 relative to paclitaxel | – | 0.32 relative to paclitaxel | 0.8 |
| CC(=O)O[C@H]1C(=O)[C@@]2(C)[C@H]([C@H](OC(=O)c3cccc(C(F)(F)F)c3)[C@]3(O)C[C@H](OC(=O)[C@H](O)[C@@H](NC(=O)c4ccccc4)c4ccccc4)C(C)=C1C3(C)C)[C@]1(OC(C)=O)CO[C@@H]1C[C@@H]2O | > 1.7 relative to paclitaxel | 6.7 relative to paclitaxel | – | 1.4 relative to paclitaxel | 0.67 relative to paclitaxel | 3 relative to paclitaxel | 1.3 |
| CC(=O)O[C@H]1C(=O)[C@@]2(C)[C@H]([C@H](OC(=O)c3cccc(C#N)c3)[C@]3(O)C[C@H](OC(=O)[C@H](O)[C@@H](NC(=O)c4ccccc4)c4ccccc4)C(C)=C1C3(C)C)[C@]1(OC(C)=O)CO[C@@H]1C[C@@H]2O | 0.63 relative to paclitaxel | – | 1.3 | 0.32 relative to paclitaxel | – | 1.1 relative to paclitaxel | 1 |
| COc1cc(C(=O)O[C@H]2[C@@H]3[C@]4(OC(C)=O)CO[C@@H]4C[C@H](O)[C@@]3(C)C(=O)[C@H](OC(C)=O)C3=C(C)[C@@H](OC(=O)[C@H](O)[C@@H](NC(=O)c4ccccc4)c4ccccc4)C[C@]2(O)C3(C)C)cc(OC)c1OC | > 1.7 relative to paclitaxel | > 8.9 relative to paclitaxel | – | > 48 relative to paclitaxel | > 3.3 relative to paclitaxel | 110 relative to paclitaxel | 32 |
| CC(=O)O[C@H]1C(=O)[C@@]2(C)[C@H]([C@H](OC(=O)c3cccc(F)c3)[C@]3(O)C[C@H](OC(=O)[C@H](O)[C@@H](NC(=O)c4ccccc4)c4ccccc4)C(C)=C1C3(C)C)[C@]1(OC(C)=O)CO[C@@H]1C[C@@H]2O | 1.2 relative to paclitaxel | 2.6 relative to paclitaxel | 0.96 | 0.4 relative to paclitaxel | – | 0.45 relative to paclitaxel | 0.7 |

Second part, led by results:

| IC50 [3] | IC50 [6] | SMILES | relative resistance [1] | IC50 [2] | IC50 [4] | IC50 [5] | EC0.01 (relative to paclitaxel) [7] |
| --- | --- | --- | --- | --- | --- | --- | --- |
| > 1.7 relative to paclitaxel | 4.7 relative to paclitaxel | COc1cc(OC)cc(C(=O)O[C@H]2[C@@H]3[C@]4(OC(C)=O)CO[C@@H]4C[C@H](O)[C@@]3(C)C(=O)[C@H](OC(C)=O)C3=C(C)[C@@H](OC(=O)[C@H](O)[C@@H](NC(=O)c4ccccc4)c4ccccc4)C[C@]2(O)C3(C)C)c1 | 0.57 | 3.3 relative to paclitaxel | 1 relative to paclitaxel | 5.4 relative to paclitaxel | 2.6 |
| 0.2 relative to paclitaxel | – | CC(=O)O[C@H]1C(=O)[C@@]2(C)[C@H]([C@H](OC(=O)c3cccc(N=[N+]=[N-])c3)[C@]3(O)C[C@H](OC(=O)[C@H](O)[C@@H](NC(=O)c4ccccc4)c4ccccc4)C(C)=C1C3(C)C)[C@]1(OC(C)=O)CO[C@@H]1C[C@@H]2O | 0.27 | 0.18 relative to paclitaxel | 0.17 relative to paclitaxel | 1.4 relative to paclitaxel | 0.37 |
| 0.91 relative to paclitaxel | – | CC(=O)O[C@H]1C(=O)[C@@]2(C)[C@H]([C@H](OC(=O)c3cc(Cl)cc(Cl)c3)[C@]3(O)C[C@H](OC(=O)[C@H](O)[C@@H](NC(=O)c4ccccc4)c4ccccc4)C(C)=C1C3(C)C)[C@]1(OC(C)=O)CO[C@@H]1C[C@@H]2O | 0.48 | 0.38 relative to paclitaxel | 0.67 relative to paclitaxel | 0.51 relative to paclitaxel | 0.44 |
| > 1.7 relative to paclitaxel | > 8.9 relative to paclitaxel | CC(=O)O[C@H]1C(=O)[C@@]2(C)[C@H]([C@H](OC(=O)c3ccc(O)cc3)[C@]3(O)C[C@H](OC(=O)[C@H](O)[C@@H](NC(=O)c4ccccc4)c4ccccc4)C(C)=C1C3(C)C)[C@]1(OC(C)=O)CO[C@@H]1C[C@@H]2O | – | 31 relative to paclitaxel | 3 relative to paclitaxel | 52 relative to paclitaxel | 19 |
| 0.29 relative to paclitaxel | – | CC(=O)O[C@H]1C(=O)[C@@]2(C)[C@H]([C@H](OC(=O)c3cc(F)ccc3F)[C@]3(O)C[C@H](OC(=O)[C@H](O)[C@@H](NC(=O)c4ccccc4)c4ccccc4)C(C)=C1C3(C)C)[C@]1(OC(C)=O)CO[C@@H]1C[C@@H]2O | 0.57 | 0.67 relative to paclitaxel | 0.67 relative to paclitaxel | 0.44 relative to paclitaxel | 0.34 |
| 0.2 relative to paclitaxel | – | COc1ccc(OC)c(C(=O)O[C@H]2[C@@H]3[C@]4(OC(C)=O)CO[C@@H]4C[C@H](O)[C@@]3(C)C(=O)[C@H](OC(C)=O)C3=C(C)[C@@H](OC(=O)[C@H](O)[C@@H](NC(=O)c4ccccc4)c4ccccc4)C[C@]2(O)C3(C)C)c1 | 0.76 | 0.12 relative to paclitaxel | 0.67 relative to paclitaxel | 0.14 relative to paclitaxel | 0.5 |
| > 1.7 relative to paclitaxel | > 8.9 relative to paclitaxel | CC(=O)O[C@H]1C(=O)[C@@]2(C)[C@H]([C@H](OC(=O)c3cccc(F)c3F)[C@]3(O)C[C@H](OC(=O)[C@H](O)[C@@H](NC(=O)c4ccccc4)c4ccccc4)C(C)=C1C3(C)C)[C@]1(OC(C)=O)CO[C@@H]1C[C@@H]2O | – | 14 relative to paclitaxel | – | 0.55 relative to paclitaxel | 0.8 |
| 0.3 relative to paclitaxel | – | CC(=O)O[C@H]1C(=O)[C@@]2(C)[C@H]([C@H](OC(=O)c3cccc(Cl)c3)[C@]3(O)C[C@H](OC(=O)[C@H](O)[C@@H](NC(=O)c4ccccc4)c4ccccc4)C(C)=C1C3(C)C)[C@]1(OC(C)=O)CO[C@@H]1C[C@@H]2O | 2.9 | 0.05 relative to paclitaxel | 0.67 relative to paclitaxel | 1.7 relative to paclitaxel | 0.92 |
| > 1.7 relative to paclitaxel | > 8.9 relative to paclitaxel | CC(=O)O[C@H]1C(=O)[C@@]2(C)[C@H]([C@H](OC(=O)c3cc([N+](=O)[O-])cc([N+](=O)[O-])c3)[C@]3(O)C[C@H](OC(=O)[C@H](O)[C@@H](NC(=O)c4ccccc4)c4ccccc4)C(C)=C1C3(C)C)[C@]1(OC(C)=O)CO[C@@H]1C[C@@H]2O | – | 20 relative to paclitaxel | 2.3 relative to paclitaxel | 3.1 relative to paclitaxel | 4.2 |
